Experimental data: ChEMBL document CHEMBL1135390, “Inotropic activity of hydroindene amidinohydrazones” (2002)

Assays:
Cavia porcellus [1] = organism: Cavia porcellus; test: Inotropic activity on electrically driven isolated Guinea pig left atria, (from basal force).; type: functional
In short: (§1)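 Isolated guinea pig left atrium paced at 1 Hz via bipolar platinum electrodes (1 ms pulses, twice threshold voltage), in oxygenated (95% O2/5% CO2) Tyrode-type solution at 34 °C. Resting tension 1 g, 60 min equilibration. Isometric contraction amplitude measured. Cumulative 10^-7 to 5×10^-4 M at 30 min intervals, 1% DMSO final. Expressed as % of pre-drug control. Mean of at least five experiments.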

Cavia porcellus [2] = organism: Cavia porcellus; test: Inotropic activity on cardiac frequency on spontaneously beating guinea pig right atria, (from basal frequency).; type: functional, Heart
In short: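 Isolated guinea pig right atrium, beating spontaneously, in oxygenated (95% O2/5% CO2) Tyrode-type solution at 34 °C. Resting tension 1 g, 60 min equilibration. Rate recorded isometrically via force transducer. Cumulative concentrations 10^-7 to 5×10^-4 M added at 30 min intervals, from DMSO stock (1% DMSO final in bath). Expressed as % of pre-drug control. Mean of at least five experiments.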

Cavia porcellus [3] = organism: Cavia porcellus; test: Inotropic activity on electrically driven isolated Guinea pig atria; type: functional; in short: as §1
[4] = Cavia porcellus, read-out: Emax
[5] = Cavia porcellus, Heart, read-out: Emax

Question: Which results are given for `C[C@]12CC/C(=N\N=C(N)N)C=C1CC[C@@H]2CO`?
Answer: Emax (Cavia porcellus [1]; [4]): -47%; Emax (Cavia porcellus [2]; [5]): 22%; concentration at Emax (Cavia porcellus [3]): 0.3 mM

Question: What does the source list for `COC(=O)/C=C\[C@H]1CCC2=C/C(=N/N=C(N)N)CC[C@@]21C`?
Answer: Emax (Cavia porcellus [1]; [4]): -76%; Emax (Cavia porcellus [2]; [5]): -54%; concentration at Emax (Cavia porcellus [3]): 0.3 mM

Question: Which Emax (Cavia porcellus [1]; [4]) does the source give for `C[C@]12CC/C(=N\N=C(N)N)C=C1CC[C@@H]2/C=C/[N+](=O)[O-]` here?
Answer: 128%

Question: What about the Emax (Cavia porcellus [2]; [5]) of the same compound?
Answer: -1.7%

Question: And the “concentration at Emax” value (Cavia porcellus [3])?
Answer: 0.3 mM

Question: `C[C@]12CC/C(=N\N=C(N)N)C[C@@]1(O)CC[C@@H]2/C=N/N=C(N)N` was tested. Which Emax (Cavia porcellus [1]; [4]) did it give?
Answer: -59%

Question: What about the Emax (Cavia porcellus [2]; [5]) of the same compound?
Answer: -15%

Question: What about the “concentration at Emax” value (Cavia porcellus [3]) of the same compound?
Answer: 0.3 mM

Question: How did the Emax (Cavia porcellus [1]; [4]) turn out when `COC(=O)/C=C/[C@H]1CCC2=C(C)/C(=N/N=C(N)N)CC[C@@]21C` was run?
Answer: -41%

Question: What about the Emax (Cavia porcellus [2]; [5]) of the same compound?
Answer: -0.2%

Question: And the “concentration at Emax” value (Cavia porcellus [3])?
Answer: 0.3 mM

Question: Which Emax (Cavia porcellus [1]; [4]) does the source give for `C[C@]12CC/C(=N\N=C(N)N)C=C1CC[C@@H]2CN1C(=O)c2ccccc2C1=O` here?
Answer: 86%

Question: What about the Emax (Cavia porcellus [2]; [5]) of the same compound?
Answer: -18%

Question: And the “concentration at Emax” value (Cavia porcellus [3])?
Answer: 0.1 mM

Question: What does the source list for `CC1=C2CC[C@@H](/C=N/N=C(N)N)[C@@]2(C)CC/C1=N\N=C(N)N`?
Answer: Emax (Cavia porcellus [1]; [4]): 129%; Emax (Cavia porcellus [2]; [5]): 33.7%; concentration at Emax (Cavia porcellus [3]): 0.3 mM

Question: How did the Emax (Cavia porcellus [1]; [4]) turn out when `C[C@]12CC/C(=N\N=C(N)N)C=C1CC[C@@H]2CN` was run?
Answer: 46%

Question: And the Emax (Cavia porcellus [2]; [5])?
Answer: -16%

Question: What about the “concentration at Emax” value (Cavia porcellus [3]) of the same compound?
Answer: 0.3 mM

Question: With `CC1=C2CC[C@H](/C=N/N=C(N)N)[C@@]2(C)CC/C1=N\N=C(N)N` as the compound, how does the Emax (Cavia porcellus [1]; [4]) read?
Answer: 108%

Question: And the Emax (Cavia porcellus [2]; [5])?
Answer: 4.2%

Question: And the “concentration at Emax” value (Cavia porcellus [3])?
Answer: 0.3 mM

Question: What does the source list for `COC(=O)/C=C/[C@H]1CCC2=C/C(=N/N=C(N)N)CC[C@@]21C`?
Answer: Emax (Cavia porcellus [1]; [4]): -67%; Emax (Cavia porcellus [2]; [5]): 13.2%; concentration at Emax (Cavia porcellus [3]): 0.3 mM

Question: What does the source list for `C[C@]12CC/C(=N\N=C(N)N)C=C1CC[C@@H]2/C=N/N=C(N)N` (stereo in doubt; 3)?
Answer: Emax (Cavia porcellus [1]): 132%; Emax (Cavia porcellus [2]): -5.4%

Question: For `C[C@]12CC/C(=N\N=C(N)N)C=C1CC[C@@H]2/C=N/N=C(N)N` (stereo in doubt; 30), which Emax (Cavia porcellus [1]) is on record?
Answer: 170%

Question: What about the Emax (Cavia porcellus [2]) of the same compound?
Answer: -5.1%

Question: What about the “concentration at Emax” value (Cavia porcellus [3]) of the same compound?
Answer: 0.3 mM

Question: How did the Emax (Cavia porcellus [1]; [4]) turn out when `C[C@H]1O[C@@H](O[C@H]2[C@@H](O)C[C@H](O[C@H]3[C@@H](O)C[C@H](O[C@H]4CC[C@@]5(C)[C@H](CC[C@@H]6[C@@H]5C[C@@H](O)[C@]5(C)[C@@H](C7=CC(=O)OC7)CC[C@]65O)C4)O[C@@H]3C)O[C@@H]2C)C[C@H](O)[C@@H]1O` [DIGOXIN] was run?
Answer: 103%

Question: What about the Emax (Cavia porcellus [2]; [5]) of the same compound?
Answer: -28.3%

Question: And the “concentration at Emax” value (Cavia porcellus [3])?
Answer: 0.001 mM

Question: How did the Emax (Cavia porcellus [1]; [4]) turn out when `C[C@]12CC[C@H]3[C@@H](CC[C@]4(O)C[C@@H](O)CC[C@]34C=O)[C@@]1(O)CC[C@@H]2C1=CC(=O)OC1` [STROPHANTHIDIN] was run?
Answer: 122%

Question: And the Emax (Cavia porcellus [2]; [5])?
Answer: 80.4%

Question: And the “concentration at Emax” value (Cavia porcellus [3])?
Answer: 0.001 mM
